Entries after “also recorded” stand apart in the source; their conditions may differ.
Key:
[1] = tested on: MM cells (RPMI-8226, NCI-H929, U266B1, MM.1S); assay: CellTiter-Glo cell viability, multiple myeloma cell lines; assay type: cell-based, human; settings: 24 h; for Concentrations that significantly reduced MM cell viability: RPMI-8226 cells
CDK9 [2] = molecular target: CDK9 (Homo sapiens, UniProt P50750); settings: cited from earlier work
PKC [3] = settings: cited from earlier work
[4] = tested on: primary CD138-positive plasma cells from MM patient bone marrow biopsies; assay: Cell viability of primary MM patient plasma cells; assay type: cell-based, human; settings: 24 h; cells from 2 patients
Procedure, shortened: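 Bone marrow aspirates from MM patients were separated on Ficoll-Paque. CD138+ plasma cells were isolated with magnetic anti-CD138 beads, and purity was checked by FACS. Cells were cultured in RPMI 1640 with 10% FBS and gentamycin at 37°C and 5% CO2, then treated with the test compound at a range of concentrations for 24 h. Viability was read by CellTiter-Glo luminescence; mean ± S.E (n=3).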

[5] = tested on: human cell lines derived from multiple tumor types; assay: CellTiter-Glo cell viability, panel of tumor cell lines; assay type: cell-based
[6] = tested on: H460, A172, HT29, HepG2, hFOB and MRC-5 cells; assay type: cell-based, human; settings: 500 nM, 16 hours
RPMI-8226 cells = assay: Apoptosis, cleaved caspase-3 flow cytometry in MM cells; assay type: cell-based, human; settings: 16 hours
RPMI-8226/NIH-3T3 tumors = assay: RPMI-8226-GFP/NIH-3T3 co-injection xenograft model
PKC [7] = assay: Phorbol ester-induced PKC and ERK phosphorylation in MM cells; assay type: cell-based, human; settings: MM cells stimulated with phorbol-12-myristate-13-acetate
[8] = cited from earlier work
CDK2/cyclin A = CDK2/cyclin A (Homo sapiens, UniProt P24941); settings: read-out: IC50 CDK2/cyclin A
[9] = tested on: NCI-H929 subcutaneous xenografted tumors; assay: MM subcutaneous plasmacytoma model; assay type: in vivo, hairless SCID mice; settings: for Tumor growth delay relative to vehicle-treated controls: 5 mg/kg
[10] = Pilot toxicity study, body condition scoring; assay type: in vivo, mice
Procedure, shortened: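 Pilot tolerability study in a small cohort of mice. Doses were chosen from a range based on NCI DTP toxicity data. A single dose was given, and toxicity was assessed qualitatively by body condition scoring.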

[11] = tested on: cyclin D1, c-Maf, c-Myc, L-Myc; assay: Expression of MM oncogenes, Western blot and RT-PCR; assay type: cell-based, human; settings: 250 nM
CDK9 [12] = assay: CDK9 signaling, Western blots in MM cells; assay type: cell-based, human; settings: NCI-H929 cells, 2 hours
CDK9/cyclin K = CDK9/cyclin K (Homo sapiens, UniProt P50750); settings: read-out: IC50 CDK9/cyclin K kinase activity
CDK9/cyclin K, sequence (P50750 whole entry): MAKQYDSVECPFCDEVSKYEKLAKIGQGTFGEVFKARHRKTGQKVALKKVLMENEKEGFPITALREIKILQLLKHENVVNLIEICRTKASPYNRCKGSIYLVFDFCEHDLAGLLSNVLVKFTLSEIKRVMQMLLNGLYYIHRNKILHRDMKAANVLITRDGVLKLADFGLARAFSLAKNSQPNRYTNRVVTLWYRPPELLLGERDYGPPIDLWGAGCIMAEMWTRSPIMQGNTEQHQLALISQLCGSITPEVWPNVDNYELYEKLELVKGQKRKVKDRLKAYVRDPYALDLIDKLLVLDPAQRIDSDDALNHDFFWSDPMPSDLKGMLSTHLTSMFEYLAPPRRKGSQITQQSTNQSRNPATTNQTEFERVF
CDK9/cyclin K, sequence (O75909 whole entry partner): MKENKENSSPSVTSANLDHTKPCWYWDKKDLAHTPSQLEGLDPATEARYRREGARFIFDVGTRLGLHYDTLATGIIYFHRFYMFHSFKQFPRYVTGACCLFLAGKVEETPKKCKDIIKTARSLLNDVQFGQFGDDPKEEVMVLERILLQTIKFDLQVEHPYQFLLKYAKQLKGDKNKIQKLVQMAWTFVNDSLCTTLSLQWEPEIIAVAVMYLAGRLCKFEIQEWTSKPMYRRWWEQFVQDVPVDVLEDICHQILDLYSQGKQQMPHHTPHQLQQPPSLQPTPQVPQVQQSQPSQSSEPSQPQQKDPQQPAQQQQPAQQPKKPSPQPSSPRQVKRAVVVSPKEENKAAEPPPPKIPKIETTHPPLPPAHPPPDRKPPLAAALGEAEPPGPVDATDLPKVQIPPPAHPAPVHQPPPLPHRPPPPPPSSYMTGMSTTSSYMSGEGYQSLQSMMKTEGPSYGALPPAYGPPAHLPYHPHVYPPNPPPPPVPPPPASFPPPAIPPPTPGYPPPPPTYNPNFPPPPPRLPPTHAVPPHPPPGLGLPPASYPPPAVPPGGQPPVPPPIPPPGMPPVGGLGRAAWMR

CDK7 = assay: RNA polymerase II Ser5 phosphorylation; assay type: cell-based, human; settings: NCI-H929 cells, 2 hours
CDK4/cyclin D1 = CDK4/cyclin D1 (Homo sapiens, UniProt P11802); assay: HotSpot in vitro kinase assay CDK4/cyclin D1; assay type: biochemical; settings: read-out: IC50 CDK4/cyclin D1
CDK4/cyclin D1, sequence (P11802 whole entry): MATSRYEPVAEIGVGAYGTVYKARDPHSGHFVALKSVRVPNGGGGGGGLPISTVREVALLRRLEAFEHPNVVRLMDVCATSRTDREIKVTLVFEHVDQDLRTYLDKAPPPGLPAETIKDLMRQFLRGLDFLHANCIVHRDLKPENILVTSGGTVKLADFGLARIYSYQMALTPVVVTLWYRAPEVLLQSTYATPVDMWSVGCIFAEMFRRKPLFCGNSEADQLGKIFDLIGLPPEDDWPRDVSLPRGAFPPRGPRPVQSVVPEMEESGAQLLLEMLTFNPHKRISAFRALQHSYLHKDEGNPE
CDK4/cyclin D1, sequence (P24385 whole entry partner): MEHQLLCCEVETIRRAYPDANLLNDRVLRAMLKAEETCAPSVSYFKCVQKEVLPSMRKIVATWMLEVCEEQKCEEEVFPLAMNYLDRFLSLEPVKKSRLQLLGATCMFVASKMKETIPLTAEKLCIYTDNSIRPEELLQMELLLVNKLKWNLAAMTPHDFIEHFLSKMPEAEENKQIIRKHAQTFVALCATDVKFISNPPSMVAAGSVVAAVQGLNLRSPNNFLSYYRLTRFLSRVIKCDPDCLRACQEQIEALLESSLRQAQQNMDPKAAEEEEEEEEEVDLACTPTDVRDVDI

CDK7/cyclin H = CDK7/cyclin H (Homo sapiens, UniProt P50613); assay: HotSpot in vitro kinase assay CDK7/cyclin H; assay type: biochemical; settings: read-out: IC50 CDK7/cyclin H
CDK7/cyclin H, sequence (P50613 whole entry): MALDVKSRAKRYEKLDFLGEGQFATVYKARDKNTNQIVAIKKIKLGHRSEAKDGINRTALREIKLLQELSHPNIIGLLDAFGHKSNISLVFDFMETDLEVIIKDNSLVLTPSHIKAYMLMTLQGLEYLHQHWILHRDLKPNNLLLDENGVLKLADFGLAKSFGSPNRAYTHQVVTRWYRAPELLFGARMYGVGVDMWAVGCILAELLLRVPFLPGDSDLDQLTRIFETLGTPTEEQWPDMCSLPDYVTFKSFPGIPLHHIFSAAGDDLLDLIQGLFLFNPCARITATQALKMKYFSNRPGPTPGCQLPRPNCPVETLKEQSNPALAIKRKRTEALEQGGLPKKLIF
CDK7/cyclin H, sequence (P51946 whole entry partner): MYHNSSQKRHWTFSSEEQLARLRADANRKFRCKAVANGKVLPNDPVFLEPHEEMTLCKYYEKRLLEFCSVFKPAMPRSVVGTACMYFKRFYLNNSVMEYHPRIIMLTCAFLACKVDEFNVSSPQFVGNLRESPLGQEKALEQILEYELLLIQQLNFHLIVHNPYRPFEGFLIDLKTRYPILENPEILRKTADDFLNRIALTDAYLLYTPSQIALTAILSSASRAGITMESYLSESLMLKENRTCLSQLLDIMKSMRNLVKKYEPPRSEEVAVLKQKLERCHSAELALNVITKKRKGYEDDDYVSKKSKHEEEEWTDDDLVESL
CDK7/cyclin H, sequence (P51948 whole entry partner): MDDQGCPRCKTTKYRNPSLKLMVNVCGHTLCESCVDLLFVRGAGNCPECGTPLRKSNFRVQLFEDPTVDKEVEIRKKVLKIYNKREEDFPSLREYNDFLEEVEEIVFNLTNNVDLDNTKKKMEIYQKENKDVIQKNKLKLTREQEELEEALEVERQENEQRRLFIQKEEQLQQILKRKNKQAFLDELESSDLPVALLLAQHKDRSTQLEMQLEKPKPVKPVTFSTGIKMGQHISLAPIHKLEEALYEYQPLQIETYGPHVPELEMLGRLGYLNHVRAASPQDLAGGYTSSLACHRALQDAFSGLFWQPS

[13] = tested on: NCI-H929 and CD138+ MM patient bone marrow cells; assay: Cell viability, SLM6 with bortezomib; assay type: cell-based, human; settings: single agents
CDK1/cyclin B = CDK1/cyclin B (Homo sapiens, UniProt P06493); assay: HotSpot in vitro kinase assay CDK1/cyclin B; assay type: biochemical; settings: read-out: IC50 CDK1/cyclin B
CDK1/cyclin B, sequence (P06493 whole entry): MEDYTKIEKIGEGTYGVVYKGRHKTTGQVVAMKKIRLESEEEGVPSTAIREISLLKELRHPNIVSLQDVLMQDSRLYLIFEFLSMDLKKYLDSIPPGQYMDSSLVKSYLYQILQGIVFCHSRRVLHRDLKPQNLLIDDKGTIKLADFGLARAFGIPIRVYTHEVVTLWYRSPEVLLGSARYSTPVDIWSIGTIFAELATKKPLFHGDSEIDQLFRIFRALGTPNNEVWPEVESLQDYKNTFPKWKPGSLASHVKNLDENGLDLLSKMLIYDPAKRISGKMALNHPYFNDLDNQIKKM
CDK1/cyclin B, sequence (P14635 whole entry partner): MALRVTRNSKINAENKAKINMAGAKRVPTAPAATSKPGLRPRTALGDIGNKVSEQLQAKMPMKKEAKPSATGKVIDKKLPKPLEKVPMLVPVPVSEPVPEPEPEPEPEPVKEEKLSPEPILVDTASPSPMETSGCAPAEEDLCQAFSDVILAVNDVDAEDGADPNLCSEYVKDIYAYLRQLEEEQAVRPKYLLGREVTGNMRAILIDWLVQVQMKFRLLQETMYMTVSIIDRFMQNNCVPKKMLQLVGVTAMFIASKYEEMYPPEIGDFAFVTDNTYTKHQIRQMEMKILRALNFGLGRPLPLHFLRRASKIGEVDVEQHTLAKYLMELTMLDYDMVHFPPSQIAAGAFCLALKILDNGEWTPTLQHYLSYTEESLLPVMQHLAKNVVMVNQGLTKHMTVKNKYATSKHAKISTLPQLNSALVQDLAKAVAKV

CDK9/cyclin T1 = CDK9/cyclin T1 (Homo sapiens, UniProt P50750); settings: read-out: IC50 CDK9/cyclin T1 kinase activity
CDK9/cyclin T1, sequence (P50750 whole entry): as the sequence (P50750 whole entry) above
CDK9/cyclin T1, sequence (O60563 whole entry partner): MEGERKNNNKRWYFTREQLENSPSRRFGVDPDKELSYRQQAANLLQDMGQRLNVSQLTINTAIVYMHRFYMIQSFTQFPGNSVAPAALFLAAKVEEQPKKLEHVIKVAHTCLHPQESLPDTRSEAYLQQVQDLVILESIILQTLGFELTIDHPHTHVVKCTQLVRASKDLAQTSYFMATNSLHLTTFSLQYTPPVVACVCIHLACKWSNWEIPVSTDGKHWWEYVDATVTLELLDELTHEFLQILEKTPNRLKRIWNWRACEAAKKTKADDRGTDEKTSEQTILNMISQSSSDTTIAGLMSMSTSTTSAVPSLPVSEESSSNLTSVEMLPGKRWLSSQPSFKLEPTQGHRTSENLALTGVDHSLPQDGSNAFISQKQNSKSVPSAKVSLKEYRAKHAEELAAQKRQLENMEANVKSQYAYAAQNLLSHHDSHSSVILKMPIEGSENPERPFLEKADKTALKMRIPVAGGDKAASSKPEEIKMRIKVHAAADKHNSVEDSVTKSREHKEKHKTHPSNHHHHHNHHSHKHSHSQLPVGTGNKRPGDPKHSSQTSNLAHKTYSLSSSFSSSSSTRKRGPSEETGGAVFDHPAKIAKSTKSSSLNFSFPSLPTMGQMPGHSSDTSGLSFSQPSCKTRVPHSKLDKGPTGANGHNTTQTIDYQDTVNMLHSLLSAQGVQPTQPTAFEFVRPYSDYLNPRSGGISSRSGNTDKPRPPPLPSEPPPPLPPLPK

[14] = Serum biochemistry and complete blood count in immunocompetent mice; assay type: in vivo; settings: C57BL/6 mice

CDK9 (Homo sapiens, UniProt P50750), sequence (P50750 whole entry): as the sequence (P50750 whole entry) above
CDK9 (Homo sapiens, UniProt P50750), sequence (O60563 whole entry partner): as the sequence (O60563 whole entry partner) above

O=c1[nH]cc(F)c(=O)[nH]1 [5′-fluorouracil]
Effect on MM cell viability [1]: relatively insensitive

NNc1c(C(N)=O)c2c(N)ncnc2n1[C@@H]1O[C@H](CO)[C@@H](O)[C@H]1O [SLM3]
Activity against CDK9 in vitro (CDK9 [2]): modest activity
Activity against PKC in vitro (PKC [3]): modest activity
Activity on cell viability of primary plasma cells [4]: confirmed this activity
Sensitivity of MM cells relative to other tumor types ([5]; MM cell lines and primary patient plasma cells vs other tumor types): 3 to 10 times
IC50 ([5]; read-out: IC50, cell viability, 24 h, breast, colon, lung, hepatocellular, glioma and one of two pancreatic cancer cell lines): > 2000 nM
Effect on MM cell viability [1]: superior activity compared to other nucleoside analogs
Concentrations that significantly reduced MM cell viability [1]: less than 250 nM
IC50 ([1]; read-out: IC50, cell viability, MM cells): 200 to 400 nM
Apoptosis (active caspase-3 positive cells) [6]: negligible levels of apoptosis
Apoptotic marker cleaved caspase-3 (RPMI-8226 cells; RPMI-8226, increasing concentrations): dose-dependent increase

Nc1ccn([C@@H]2O[C@H](CO)[C@@H](O)C2(F)F)c(=O)n1 [gemcitabine]
Effect on MM cell viability [1]: relatively insensitive

CN1CC[C@H](c2c(O)cc(O)c3c(=O)cc(-c4ccccc4Cl)oc23)[C@H](O)C1 [flavopiridol, reference compound]
Effect on MM cell viability [1]: able to reduce the viability of MM cells
Anti-MM activity in vivo (RPMI-8226/NIH-3T3 tumors; 5.0 mg/kg, weekly i.p.): no anti-MM activity

NC(=O)c1cn([C@@H]2O[C@H](CO)[C@@H](O)[C@H]2O)c2ncnc(N)c12 [sangivamycin, reference compound]
Activity against PKC (PKC [3]): known to inhibit PKC
Concentrations that significantly reduced MM cell viability [1]: less than 250 nM
MM cell apoptosis (cleaved caspase-3 positive cells) (RPMI-8226 cells; RPMI-8226, 500 nM): 60-80%
Phorbol ester-induced PKC or ERK phosphorylation (PKC [7]): significantly reduced phosphorylation of both kinases
Safety in humans, phase I trial [8]: demonstrated the safety of this compound in humans

Nc1nc(Cl)nc2c1ncn2[C@H]1C[C@H](O)[C@@H](CO)O1 [cladribine]
Effect on MM cell viability [1]: relatively insensitive

[Cl-].[Li+] [LiCl, lithium chloride]
Effect on MM cell viability [1]: neither LiCl nor purvalanol A reduced MM cell viability; also recorded: relatively insensitive

O=C1NC(=NCc2cccs2)S/C1=C\c1ccc2ncccc2c1 [RO3306]
Effect on MM cell viability [1]: relatively insensitive

N/N=C(\N)c1cn(C2OC(CO)C(O)C2O)c2ncnc(N)c12 (stereo not drawn) [SLM6]
IC50 (CDK2/cyclin A): < 300 nM
Apoptotic markers in tumors (immunohistochemistry) ([9]; 1 mg/kg i.p., 48 hours): regions of intense cleaved caspase-3 and cleaved caspase-8 immunostaining
Duration of sustained anti-tumor activity ([9]; 1 mg/kg i.p., single dose on day 1): 5 weeks
Toxicity by body condition scoring ([10]; single dose of 1 mg/kg): no overt toxicity
Effect on MM cell viability [1]: able to reduce the viability of MM cells
Concentrations that significantly reduced MM cell viability [1]: less than 250 nM
c-Myc and cyclin D1 mRNA transcripts (RT-PCR) ([11]; 6 hours, RPMI-8226 and U266B1 cells): decreased c-Myc and cyclin D1 mRNA transcripts
Oncogene protein expression (Western blot) ([11]; time course, U266B1, RPMI-8226, NCI-H929 cells): repressed the expression of cyclin D1 in U266B1 cells and c-Maf expression in RPMI-8226 cells; also recorded: repressed c-Myc protein levels in RPMI-8226 and NCI-H929 cells, and suppressed L-Myc expression in U266B1 cells
Lowest concentration inhibiting phosphorylation of RNA polymerase II at Ser2 (CDK9 [12]): 250 nM
Phosphorylation of CDK9 at Thr186 (CDK9 [12]): inhibited phosphorylation of CDK9 at Thr186
IC50 (CDK9/cyclin K): 280 nM
Phorbol ester-induced PKC or ERK phosphorylation (PKC [7]): no effect
Phosphorylation of RNA polymerase II at Ser5 (CDK7): no effect
IC50 (CDK4/cyclin D1): > 10 µM
IC50 (CDK7/cyclin H): > 10 µM
Size of MM tumors relative to vehicle-treated controls (RPMI-8226/NIH-3T3 tumors; 0.5 mg/kg, weekly i.p.): significantly reduced the size of MM tumors
Time to evident anti-MM effects after first treatment (RPMI-8226/NIH-3T3 tumors; 0.5 mg/kg, weekly i.p.): ≤ 7 days
Mouse body weight or body condition scoring (RPMI-8226/NIH-3T3 tumors; repeated dosing, 0.5 mg/kg weekly i.p.): no effect
Sensitivity of MM cell lines and primary patient plasma cells to single agent [13]: sensitive
IC50 (CDK1/cyclin B): < 300 nM
IC50 (CDK9/cyclin T1): 133 nM
Effects on normal hematopoiesis, complete blood count with differential [14]: no effects on normal hematopoiesis in vivo other than modest thrombocytopenia
Systemic toxicity by serum biochemistry [14]: no signs of systemic toxicity

N/C(=N\O)c1cn(C2OC(CO)C(O)C2O)c2ncnc(N)c12 (stereo not drawn) [SLM5]
Tumor growth delay relative to vehicle-treated controls ([9]; weekly i.p.): 7 days
Toxicity by body condition scoring ([10]; single dose of 5 mg/kg): no overt toxicity
Concentrations that significantly reduced MM cell viability [1]: less than 250 nM

N=C(N)c1cn(C2OC(CO)C(O)C2O)c2ncnc(N)c12 (stereo not drawn) [SLM7]
Tumor growth delay relative to vehicle-treated controls ([9]; weekly i.p.): 7 days
Toxicity by body condition scoring ([10]; single dose of 5 mg/kg): no overt toxicity
Concentrations that significantly reduced MM cell viability [1]: less than 250 nM

Cl.NNc1c(C(N)=O)c2c(N)ncnc2n1C1OC(CO)C(O)C1O (stereo not drawn) [SLM3 HCl]
Effect on the growth of MM tumors ([9]; 25 mg/kg, weekly i.p.): no effect
Toxicity by body condition scoring ([10]; single dose of 25 mg/kg): no overt toxicity

CC[C@H](CO)Nc1nc(NCc2ccccc2)c2ncn(C(C)C)c2n1 [roscovitine]
Effect on MM cell viability [1]: relatively insensitive

O=C1Cc2c([nH]c3ccc([N+](=O)[O-])cc23)-c2ccccc2N1 [alsterpaullone]
Effect on MM cell viability [1]: micromolar concentrations of alsterpaullone) were able to reduce the viability of MM cells

CC(C)[C@H](CO)Nc1nc(Nc2cccc(Cl)c2)c2ncn(C(C)C)c2n1 [purvalanol A]
Effect on MM cell viability [1]: neither LiCl nor purvalanol A reduced MM cell viability; also recorded: relatively insensitive

CC(C)C[C@H](NC(=O)[C@H](Cc1ccccc1)NC(=O)c1cnccn1)B(O)O [bortezomib, reference compound]
Sensitivity of MM cell lines and primary patient plasma cells to single agent [13]: sensitive

From publication PMC3502072 (Molecular cancer therapeutics, 2012)
